In the library only some 1.7% were active in any assay of this set; here they are far more common.
NTR1 ag – agonists of human neurotensin receptor NTR1. P30989. NTR1-U2OS beta-arrestin-GFP spot imaging, agonist mode. activation, % at 20 µM. 330,000 tested, 0.17% active. AID 493036;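 active = activation at or above 40% of the spot to cytoplasm intensity ratio, with at least 20 cells analyzed; inconclusive = wells under 20 cells, flagged as cytotoxic or low count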;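 note: 0% = DMSO without peptide and 100% = 100 nM NTR1 peptide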
SR-BI HDL uptake – inhibitors of mouse SR-BI mediated HDL lipid uptake; Q61009; 320,000 tested, 0.96% active; ldlA[mSR-BI] CHO cells, DiI-HDL uptake fluorescence, 3 h; inhibition, % at 12.5 µM;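 active = mean replicate inhibition of at least 70% and a set share of replicates each scoring 70 or more; inconclusive = meets just one of the two criteria; inactive = fails both criteria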;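 note: 0% = median of neutral control wells and 100% = median of positive control wells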
Target sequence (Q61009 whole entry, looked up): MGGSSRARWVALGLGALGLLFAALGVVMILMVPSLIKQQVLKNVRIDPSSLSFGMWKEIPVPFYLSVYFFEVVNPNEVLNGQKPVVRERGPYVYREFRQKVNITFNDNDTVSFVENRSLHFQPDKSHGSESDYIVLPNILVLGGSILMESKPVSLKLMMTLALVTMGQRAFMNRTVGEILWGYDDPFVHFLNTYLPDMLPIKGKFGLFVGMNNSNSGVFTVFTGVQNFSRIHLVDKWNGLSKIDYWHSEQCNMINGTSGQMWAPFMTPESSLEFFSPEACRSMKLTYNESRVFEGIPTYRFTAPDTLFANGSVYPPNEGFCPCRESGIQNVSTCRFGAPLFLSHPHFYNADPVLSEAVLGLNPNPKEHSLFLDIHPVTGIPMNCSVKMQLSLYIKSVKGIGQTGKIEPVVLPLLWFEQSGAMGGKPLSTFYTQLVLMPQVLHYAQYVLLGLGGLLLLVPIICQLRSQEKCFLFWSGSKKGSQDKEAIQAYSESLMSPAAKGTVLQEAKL
CaV13 FRET inh – Primary screen for inhibitors of IQ motif and Ca2+-dependent inactivation inhibitor domain binding in CACNA1D, Förster resonance energy transfer in living cells, …; 340,000 tested, 0.098% active; HEK cells, CFP/YFP FRET ICDI-IQ, plate reader, 10 min; percent FRET-ratio fall versus neutral wells; inhibition, % at 12.3 µM;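 active = mean replicate inhibition of at least 30% and at least 1% of replicates passing that level; inconclusive = only one of the two criteria is met; inactive = neither criterion is met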;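 note: 0% = median of the neutral control wells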
Vif inh – HIV Vif inhibition; HEK293T cells, Vif self-association by quenched fluorescence, imaging, 24 h; inhibition, % at 7.49 µM; 340,000 tested, 0.35% active; in the data active = inhibition above about 50%, passing the limit was not always enough; inconclusive = no clear call, values can overlap the other calls; inactive = below about 31%
V-ATPase pH – yeast V-ATPase proton transport regulation by pHLuorin | S. cerevisiae, pHLuorin cytosolic pH fluorescence | response, % at 10 µM | 350,000 tested, 0.37% active | AID 504577; in the data active = response mostly above about 7.3%, no sharp cut-off; inactive = mostly below about 5.4%; note: actives read high
SR-BI uptake up – SR-BI HDL lipid transfer activation. 320,000 tested, 0.096% active. CHO ldlA[mSR-BI] cells, DiI-HDL uptake fluorescence, 3 h; 100 = double the neutral-control signal. activation, % at 12.5 µM;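 active = mean replicate activation of at least 60% and every replicate at or above 60%; inconclusive = mean or all-replicate condition met, but not both; inactive = mean below 60% and not all replicates reaching 60%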;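 note: 0% = median plate neutral-control signal and 100% = twice that signal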
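Assay system: CHO ldlA[mSR-BI] cells, LDL receptor-null, SR-BI overexpressing; medium: Ham's F12 with 0.5% BSA, HEPES 25 mM, pH 7.4; also added: DiI-HDL 10 µg/mL; timing: 3 h uptake period with compound, 37 °C; signal: DiI fluorescence, bottom read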
VATPase regulator – yeast V-ATPase proton transport regulation. 980 tested, 2% active. shares compounds with V-ATPase pH. response, % at 10 µM. AID 602197. S. cerevisiae pHLuorin cytosolic pH; in the data active = response above about 24%;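 note: plate controls were vehicle wells for no effect and positive control wells for full effect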
The depositor's hits bear a star; ? = inconclusive; / = no result given.

SMILES	NTR1 ag	SR-BI HDL uptake	CaV13 FRET inh	Vif inh	V-ATPase pH	SR-BI uptake up	VATPase regulator
Cc1ccc(C2C(S(C)(=O)=O)=C(O)C(=O)N2c2ccccc2)cc1 (stereo unspecified) (tested in a mixture with another compound)	-1	/	0	5	7.7*	/	-1
CCOc1ccc(N2C(=O)/C(=C/c3ccc(C)o3)C(=O)NC2=S)cc1	0	-6	-5	-4	6	6	/
CCN1C(=O)N(CC)C(=O)C2(Cc3ccccc3N3CCN(c4ccccc4)CC32)C1=O (stereo unspecified)	1	/	-20	7	-1	/	/
O=C(Nc1ccc(F)cc1)c1c(O)c2c(n(Cc3ccccc3)c1=O)CCCC2	-2	43	-2	11	10.0*	-43	4
Cc1ccsc1/C=C1\C(=O)NC(=S)N(C)C1=O	19	-24	-20	-1	11*	24	45*
COC(=O)C1=C(c2ccc(F)cc2OCc2ccccc2)C[C@@H]2CC[C@H]1N2C(=O)N1CCOCC1	-1	-19	-6	-3	-9	19	/
COc1cc(/C=C2\C[C@H]3[C@@H]4CC=C5C[C@@H](N6CCCC6)CC[C@]5(C)[C@H]4CC[C@]3(C)[C@H]2O)cc(OC)c1OC	/	33	-5	7	3	-33	/
CC(=O)OC1CCC2(C)C3CCC4(C)C(OC(C)=O)CCC4C3C(C)C2(O)C1 (stereo unspecified)	/	-13	-5	8	1	13	/
Cc1ccccc1CN1CCNCC1	0	-11	0	4	11*	11	1
CCOC(=O)c1cc2c(cn1)[nH]c1ccccc12	2	18	-6	-8	-4	-5	0
COc1ccc(/C=C2\C(=O)NC(=S)N(C)C2=O)cc1C	2	-63	-7	5	1	?	/
Cc1cc(OCC(=O)N2CCC(C(=O)O)(c3ccccc3)CC2)c2c(C)c(C)c(=O)oc2c1	2	-14	/	-4	10*	14	0
C/C(=N\Nc1ccccc1)c1c(O)[nH]c(=O)[nH]c1=O	2	-7	-4	27	16*	7	-3
C[C@]12CCC3C(CC[C@H]4C[C@@H](O)CC[C@]34C)C1C[C@@H](Br)[C@H]2O (stereo partly specified)	-2	/	-6	-6	/	/	/
O=c1oc2ccccc2c(O)c1C(c1ccc([N+](=O)[O-])cc1)c1c(O)c2ccccc2oc1=O	/	12	-4	-1	12*	-12	1
N#Cc1ccc(NC(=O)CN2CCCCCC2)cc1Cl	-1	/	-3	12	6	/	/
C[C@]1(O)CC[C@H]2[C@@H]3CCC4=CC(=O)CC[C@]4(C)[C@@]3(F)[C@@H](O)C[C@@]21C	/	1	/	2	9.2*	-1	1
CCOC(=O)c1ccccc1N	-2	0	/	14	1	0	/
O=C1NCN(c2ccccc2)C12CCN(C(c1ccnc3ccccc13)c1nnnn1-c1ccc3c(c1)OCCO3)CC2 (stereo unspecified)	/	/	-7	-3	/	/	/
COc1ccc(N2C(=O)/C(=C/c3ccc(C)o3)C(=O)NC2=S)cc1	0	1	-2	9	11*	-1	82*
CC(C)c1ccc(C(c2c(O)c3ccccc3oc2=O)c2c(O)c3ccccc3oc2=O)cc1	/	/	-16	-6	-1	/	/

Assay outcomes: PubChem BioAssay, several laboratories
